In ChEMBL document CHEMBL4732243, “Design, synthesis, and structure activity relationship analysis of new betulinic acid derivatives as potent HIV inhibitors” (Eur J Med Chem, 2021):

What was measured:
[1] = tested on: MT4; assay: Cytotoxicity against human MT4 cells assessed as reduction in cell viability incubated for 2 days by CytoTox-Glo cytotoxicity assay; assay type: cell-based; details: mt4, 48 h, time 2 day
Method in brief: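 Mock-infected MT-4 cells cultured 2 days with a range of compound concentrations. Viability measured by CytoTox-Glo, following the kit protocol, as percent viable cells. CC50 is the concentration giving a 50% reduction in cell viability.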

[2] = tested on: Human immunodeficiency virus 1; assay: Potency index, ratio of IC50 for bevirimat to IC50 for test compound for antiviral activity against HIV-1 NL4-3 infected in human MT4 cells assessed as reduction in p24 gag protein incubated for 4 days by ELISA; assay type: functional; details: time 4 day
Method in brief: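 MT-4 cells infected with HIV-1 NL4-3 at MOI 0.01 and cultured with the test compounds. Bevirimat was run in parallel as the reference control. Supernatant p24 was measured on day 4 post-infection by antigen-capture ELISA. IC50 is the concentration that inhibits NL4-3 replication by 50%. The index is the bevirimat IC50 divided by the test-compound IC50.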

[3] = tested on: Human immunodeficiency virus 1; assay: Antiviral activity against HIV-1 NL4-3 infected in human MT4 cells assessed as reduction in p24 gag protein incubated for 4 days by ELISA; assay type: functional, organism-based; details: Human immunodeficiency virus 1, NL4-3, MT4, 96 h
Method in brief: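 MT-4 cells infected with HIV-1 NL4-3 at MOI 0.01, serial compound concentrations, in 96-well format. Supernatant p24 antigen measured by capture ELISA on day 4 post-infection. IC50 is the concentration that inhibits NL4-3 replication by 50%. Bevirimat run in parallel as the reference.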

With `C=C(C)[C@@H]1CC[C@]2(C(=O)N3CCN(C(=O)/C=C/c4ccc(O)c(O)c4)CC3)CC[C@]3(C)[C@H](CC[C@@H]4[C@@]5(C)CC[C@H](OC(=O)CC(C)(C)C(=O)O)C(C)(C)[C@@H]5CC[C@]43C)[C@@H]12` the CC50 [1] was > 2000 nM and the “Ratio IC50” value [2] was 2.

`C=C(C)[C@@H]1CC[C@]2(C(=O)N3CCN(C(=O)/C=C/c4ccc5c(c4)OCO5)CC3)CC[C@]3(C)[C@H](CC[C@@H]4[C@@]5(C)CC[C@H](OC(=O)CC(C)(C)C(=O)O)C(C)(C)[C@@H]5CC[C@]43C)[C@@H]12` was tested, and the CC50 [1] was > 2000 nM and the “Ratio IC50” value [2] was 2.

`C=C(C)[C@@H]1CC[C@]2(C(=O)NCCCNC(=O)/C=C/c3ccc4c(c3)OCO4)CC[C@]3(C)[C@H](CC[C@@H]4[C@@]5(C)CC[C@H](OC(=O)CC(C)(C)C(=O)O)C(C)(C)[C@@H]5CC[C@]43C)[C@@H]12` was tested, and the IC50 ([3]; read-out: IC50) was 17 nM, the IC50 ([3]; read-out: pIC50 (converted)) was 17 nM and the CC50 [1] was > 2000 nM.

With `C=C(C)[C@@H]1CC[C@]2(C(=O)N3CCN(C(=O)CCc4ccc5c(c4)OCO5)CC3)CC[C@]3(C)[C@H](CC[C@@H]4[C@@]5(C)CC[C@H](OC(=O)CC(C)(C)C(=O)O)C(C)(C)[C@@H]5CC[C@]43C)[C@@H]12` the IC50 ([3]; read-out: IC50) was 22 nM, the IC50 ([3]; read-out: pIC50 (converted)) was 21.9 nM and the CC50 [1] was > 2000 nM.

`C=C(C)[C@@H]1CC[C@]2(C(=O)OCCCNc3nccs3)CC[C@]3(C)[C@H](CC[C@@H]4[C@@]5(C)CC[C@H](OC(=O)CC(C)(C)C(=O)O)C(C)(C)[C@@H]5CC[C@]43C)[C@@H]12` was tested, and the IC50 ([3]; read-out: IC50) was 39 nM, the IC50 ([3]; read-out: pIC50 (converted)) was 38.9 nM and the CC50 [1] was > 2000 nM.

With `C=C(C)[C@@H]1CC[C@]2(C(=O)N3CCN(C(=O)/C=C/c4csc5ccccc45)CC3)CC[C@]3(C)[C@H](CC[C@@H]4[C@@]5(C)CC[C@H](OC(=O)CC(C)(C)C(=O)O)C(C)(C)[C@@H]5CC[C@]43C)[C@@H]12` the IC50 ([3]; read-out: IC50) was 180 nM, the IC50 ([3]; read-out: pIC50 (converted)) was 182 nM and the CC50 [1] was > 2000 nM.

`C=C(C)[C@@H]1CC[C@]2(C(=O)N3CCN(C(=O)/C(C)=C/c4ccc5c(c4)OCO5)CC3)CC[C@]3(C)[C@H](CC[C@@H]4[C@@]5(C)CC[C@H](OC(=O)CC(C)(C)C(=O)O)C(C)(C)[C@@H]5CC[C@]43C)[C@@H]12` was tested, and the IC50 ([3]; read-out: IC50) was 57 nM, the IC50 ([3]; read-out: pIC50 (converted)) was 57.5 nM and the CC50 [1] was > 2000 nM.

For `C=C(C)[C@@H]1CC[C@]2(C(=O)N3CCN(C(=O)/C=C/c4ccc5c(c4)CCO5)CC3)CC[C@]3(C)[C@H](CC[C@@H]4[C@@]5(C)CC[C@H](OC(=O)CC(C)(C)C(=O)O)C(C)(C)[C@@H]5CC[C@]43C)[C@@H]12`, the IC50 ([3]; read-out: IC50) was 67 nM, the IC50 ([3]; read-out: pIC50 (converted)) was 67.6 nM and the CC50 [1] was > 2000 nM.

With `C=C(C)[C@@H]1CC[C@]2(C(=O)N3CCN(CCCCC(=O)N4CCN(c5cc(NCc6ccccc6)ncn5)CC4)CC3)CC[C@]3(C)[C@H](CC[C@@H]4[C@@]5(C)CC[C@H](OC(=O)CC(C)(C)C(=O)O)C(C)(C)[C@@H]5CC[C@]43C)[C@@H]12` the IC50 ([3]; read-out: IC50) was 12 nM and the CC50 [1] was > 2000 nM.

With `C=C(C)[C@@H]1CC[C@]2(C(=O)N3CCN(C(=O)/C=C/c4ccc5c(c4)OCCO5)CC3)CC[C@]3(C)[C@H](CC[C@@H]4[C@@]5(C)CC[C@H](OC(=O)CC(C)(C)C(=O)O)C(C)(C)[C@@H]5CC[C@]43C)[C@@H]12` the IC50 ([3]; read-out: IC50) was 50 nM, the IC50 ([3]; read-out: pIC50 (converted)) was 50.1 nM and the CC50 [1] was > 2000 nM.

`C=C(C)[C@@H]1CC[C@]2(C(=O)OCCCOC(=O)/C=C/c3ccc(OC)cc3)CC[C@]3(C)[C@H](CC[C@@H]4[C@@]5(C)CC[C@H](OC(=O)CC(C)(C)C(=O)O)C(C)(C)[C@@H]5CC[C@]43C)[C@@H]12` was tested, and the IC50 ([3]; read-out: IC50) was 850 nM, the IC50 ([3]; read-out: pIC50 (converted)) was 851 nM and the CC50 [1] was > 2000 nM.

For `C=C(C)[C@@H]1CC[C@]2(C(=O)N3CCN(C(=O)/C=C/c4cccs4)CC3)CC[C@]3(C)[C@H](CC[C@@H]4[C@@]5(C)CC[C@H](OC(=O)CC(C)(C)C(=O)O)C(C)(C)[C@@H]5CC[C@]43C)[C@@H]12`, the IC50 ([3]; read-out: IC50) was 32 nM, the IC50 ([3]; read-out: pIC50 (converted)) was 32.4 nM and the CC50 [1] was > 2000 nM.

With `C=C(C)[C@@H]1CC[C@]2(C(=O)N3CCN(C(=O)/C=C/c4ccc(OCOC)c(OC)c4)CC3)CC[C@]3(C)[C@H](CC[C@@H]4[C@@]5(C)CC[C@H](OC(=O)CC(C)(C)C(=O)O)C(C)(C)[C@@H]5CC[C@]43C)[C@@H]12` the IC50 ([3]; read-out: IC50) was 25 nM, the IC50 ([3]; read-out: pIC50 (converted)) was 25.1 nM and the CC50 [1] was > 2000 nM. The “Ratio IC50” value [2] was 2.

`C=C(C)[C@@H]1CC[C@]2(C(=O)N3CCN(C(=O)/C=C/c4ccc(O)c(OC)c4)CC3)CC[C@]3(C)[C@H](CC[C@@H]4[C@@]5(C)CC[C@H](OC(=O)CC(C)(C)C(=O)O)C(C)(C)[C@@H]5CC[C@]43C)[C@@H]12` was tested, and the IC50 ([3]; read-out: IC50) was 18 nM, the IC50 ([3]; read-out: pIC50 (converted)) was 18.2 nM and the CC50 [1] was > 2000 nM. The “Ratio IC50” value [2] was 2.

For `C=C(C)[C@@H]1CC[C@]2(C(=O)N3CCN(C(=O)/C=C/c4ccc5occc5c4)CC3)CC[C@]3(C)[C@H](CC[C@@H]4[C@@]5(C)CC[C@H](OC(=O)CC(C)(C)C(=O)O)C(C)(C)[C@@H]5CC[C@]43C)[C@@H]12`, the IC50 ([3]; read-out: IC50) was 150 nM, the IC50 ([3]; read-out: pIC50 (converted)) was 151 nM and the CC50 [1] was > 2000 nM.

With `C=C(C)[C@@H]1CC[C@]2(C(=O)N3CCN(C(=O)/C=C/c4ccc5c(c4)OC(F)(F)O5)CC3)CC[C@]3(C)[C@H](CC[C@@H]4[C@@]5(C)CC[C@H](OC(=O)CC(C)(C)C(=O)O)C(C)(C)[C@@H]5CC[C@]43C)[C@@H]12` the IC50 ([3]; read-out: IC50) was 590 nM, the IC50 ([3]; read-out: pIC50 (converted)) was 589 nM and the CC50 [1] was > 2000 nM.

In the case of `C=C(C)[C@@H]1CC[C@]2(C(=O)N3CCN(C(=O)/C=C/c4ccc5[nH]ccc5c4)CC3)CC[C@]3(C)[C@H](CC[C@@H]4[C@@]5(C)CC[C@H](OC(=O)CC(C)(C)C(=O)O)C(C)(C)[C@@H]5CC[C@]43C)[C@@H]12`, the IC50 ([3]; read-out: IC50) is reported as 50 nM, the IC50 ([3]; read-out: pIC50 (converted)) is reported as 50.1 nM and the CC50 [1] is reported as > 2000 nM.

`C=C(C)[C@@H]1CC[C@]2(C(=O)N3CCN(C(=O)CC(C)(C)C(=O)O)CC3)CC[C@]3(C)[C@H](CC[C@@H]4[C@@]5(C)CC[C@H](ON6CCN(C(=O)CC(C)(C)C(=O)O)CC6)C(C)(C)[C@@H]5CC[C@]43C)[C@@H]12` was tested, and the IC50 ([3]; read-out: IC50) was 14 nM, the IC50 ([3]; read-out: pIC50 (converted)) was 14.1 nM and the CC50 [1] was > 2000 nM.

For `C=C(C)[C@@H]1CC[C@]2(C(=O)N3CCN(C(=O)CCC(=O)Nc4nccs4)CC3)CC[C@]3(C)[C@H](CC[C@@H]4[C@@]5(C)CC[C@H](OC(=O)CC(C)(C)C(=O)O)C(C)(C)[C@@H]5CC[C@]43C)[C@@H]12`, the IC50 ([3]; read-out: IC50) was 40 nM, the IC50 ([3]; read-out: pIC50 (converted)) was 39.8 nM and the CC50 [1] was > 2000 nM.

With `C=C(C)[C@@H]1CC[C@]2(C(=O)OCCCN3CCN(c4cc(NCc5ccccc5)ncn4)CC3)CC[C@]3(C)[C@H](CC[C@@H]4[C@@]5(C)CC[C@H](OC(=O)CC(C)(C)C(=O)O)C(C)(C)[C@@H]5CC[C@]43C)[C@@H]12` the IC50 ([3]; read-out: IC50) was 430 nM and the CC50 [1] was > 2000 nM.

For `C=C(C)[C@@H]1CC[C@]2(C(=O)N3CCN(C(=O)/C(=C/c4ccc5c(c4)OCO5)CC)CC3)CC[C@]3(C)[C@H](CC[C@@H]4[C@@]5(C)CC[C@H](OC(=O)CC(C)(C)C(=O)O)C(C)(C)[C@@H]5CC[C@]43C)[C@@H]12`, the IC50 ([3]; read-out: IC50) was 130 nM, the IC50 ([3]; read-out: pIC50 (converted)) was 129 nM and the CC50 [1] was > 2000 nM.

For `C=C(C)[C@@H]1CC[C@]2(C(=O)N3CCN(c4cc(NCc5ccccc5)ncn4)CC3)CC[C@]3(C)[C@H](CC[C@@H]4[C@@]5(C)CC[C@H](OC(=O)CC(C)(C)C(=O)O)C(C)(C)[C@@H]5CC[C@]43C)[C@@H]12`, the IC50 ([3]; read-out: IC50) was 37 nM and the CC50 [1] was > 2000 nM.

For `C=C(C)[C@@H]1CC[C@]2(C(=O)N3CCN(C(=O)/C=C/c4cn(C)c5ccccc45)CC3)CC[C@]3(C)[C@H](CC[C@@H]4[C@@]5(C)CC[C@H](OC(=O)CC(C)(C)C(=O)O)C(C)(C)[C@@H]5CC[C@]43C)[C@@H]12`, the IC50 ([3]; read-out: IC50) was 140 nM, the IC50 ([3]; read-out: pIC50 (converted)) was 141 nM and the CC50 [1] was > 2000 nM.

In the case of `C=C(C)[C@@H]1CC[C@]2(C(=O)N3CCNCC3)CC[C@]3(C)[C@H](CC[C@@H]4[C@@]5(C)CC[C@H](Oc6ccc(O)c(O)c6)C(C)(C)[C@@H]5CC[C@]43C)[C@@H]12`, the IC50 ([3]; read-out: IC50) is reported as 490 nM, the IC50 ([3]; read-out: pIC50 (converted)) is reported as 490 nM and the CC50 [1] is reported as > 2000 nM.

For `C=C(C)[C@@H]1CC[C@]2(C(=O)N3CCN(C(=O)/C=C/c4c[nH]c5ccccc45)CC3)CC[C@]3(C)[C@H](CC[C@@H]4[C@@]5(C)CC[C@H](OC(=O)CC(C)(C)C(=O)O)C(C)(C)[C@@H]5CC[C@]43C)[C@@H]12`, the IC50 ([3]; read-out: IC50) was 69 nM, the IC50 ([3]; read-out: pIC50 (converted)) was 69.2 nM and the CC50 [1] was > 2000 nM.
